According to ChEMBL document CHEMBL4602632, “Synthesis and anti-Mycobacterium tuberculosis activity of imide-β-carboline and carbomethoxy-β-carboline derivatives” (Eur J Med Chem, 2020):
≈ marks a conversion by molar mass, not a printed value.

Tests used:
Format in all cases: functional
[1] = test system: Mycobacterium tuberculosis; assay: Antimycobacterial activity against Mycobacterium tuberculosis 71A harbouring KatG Ser315Thr mutant and wild type InhA assessed as reduction in bacterial growth incubated for 7 days by resazurin dye based assay
In short: (§1)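 REMA broth microdilution: DMSO stocks diluted in 7H9-OADC, standardized inoculum added, final 0.98 to 250 μg/mL; 7 days at 35 °C in normal atmosphere, then 0.01% resazurin and a further 24 h at 35 °C. Read visually. MIC is the lowest concentration preventing the blue-to-pink change. Three independent assays on different days; isoniazid reference, medium, sterility and growth ±2.5% DMSO controls.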

[2] = test system: Mycobacterium tuberculosis; assay: Antimycobacterial activity against Mycobacterium tuberculosis BRF57 harbouring KatG Ser315Thr mutant and wild type InhA assessed as reduction in bacterial growth incubated for 7 days by resazurin dye based assay; in short: as §1
[3] = test system: Mycobacterium tuberculosis; assay: Antimycobacterial activity against Mycobacterium tuberculosis 73A harbouring KatG Ser315Thr mutant and wild type InhA assessed as reduction in bacterial growth incubated for 7 days by resazurin dye based assay; in short: as §1
[4] = test system: Mycobacterium tuberculosis; assay: Antimycobacterial activity against Mycobacterium tuberculosis BRF14 harbouring KatG Ser315Thr mutant and wild type InhA assessed as reduction in bacterial growth incubated for 7 days by resazurin dye based assay; in short: as §1
[5] = test system: Mycobacterium tuberculosis; assay: Antimycobacterial activity against Mycobacterium tuberculosis 3614 harbouring wild type KatG and InhA Ile21Thr mutant assessed as reduction in bacterial growth incubated for 7 days by resazurin dye based assay; in short: as §1
[6] = test system: Mycobacterium tuberculosis; assay: Antimycobacterial activity against Mycobacterium tuberculosis BRF16 harbouring KatG Ser315Thr mutant and wild type InhA assessed as reduction in bacterial growth incubated for 7 days by resazurin dye based assay; in short: as §1
[7] = test system: Mycobacterium tuberculosis; assay: Antimycobacterial activity against Mycobacterium tuberculosis BRF45 harbouring KatG Ser315Thr mutant and wild type InhA assessed as reduction in bacterial growth incubated for 7 days by resazurin dye based assay; in short: as §1
[8] = test system: Mycobacterium tuberculosis; assay: Antimycobacterial activity against Mycobacterium tuberculosis 91 harbouring KatG Ser315Thr mutant and wild type InhA assessed as reduction in bacterial growth incubated for 7 days by resazurin dye based assay; in short: as §1
[9] = test system: Mycobacterium tuberculosis; assay: Antimycobacterial activity against Mycobacterium tuberculosis 19 harbouring KatG Ser315Thr mutant and wild type InhA assessed as reduction in bacterial growth incubated for 7 days by resazurin dye based assay; in short: as §1

SMILES	MIC [1] [µM]	MIC [2] [µM]	MIC [3] [µM]	MIC [4] [µM]	MIC [5] [µM]	MIC [6]	MIC [7] [µM]	MIC [8] [µM]	MIC [9] [µM]
COC(=O)c1cc2c([nH]c3ccccc32)c(-c2ccc(N(C)C)cc2)n1	>724.32	362.16 (≈ 125 µg/mL)	90.54 (≈ 31.3 µg/mL)	724.32 (≈ 250 µg/mL)	90.54 (≈ 31.3 µg/mL)	362.16 µM	90.54 (≈ 31.3 µg/mL)	180.36 (≈ 62.3 µg/mL)	90.55 (≈ 31.3 µg/mL)
O=C(NN1C(=O)CCC1=O)c1cc2c([nH]c3ccccc32)c(-c2ccc(F)cc2)n1	310.86 (≈ 125 µg/mL)	310.86 (≈ 125 µg/mL)	77.72 (≈ 31.3 µg/mL)	310.86 (≈ 125 µg/mL)	155.43 (≈ 62.5 µg/mL)	62.5 µg/mL	77.72 (≈ 31.3 µg/mL)	310.86 (≈ 125 µg/mL)	155.43 (≈ 62.5 µg/mL)
O=C(NN1C(=O)c2ccccc2C1=O)c1cc2c([nH]c3ccccc32)c(-c2cccc([N+](=O)[O-])c2)n1	>523.99	>523.99	261.99 (≈ 125 µg/mL)	523.99 (≈ 250 µg/mL)	261.99 (≈ 125 µg/mL)	261.99 µM	261.99 (≈ 125 µg/mL)	>523.99	261.99 (≈ 125 µg/mL)
O=C(NN1C(=O)c2ccccc2C1=O)c1cc2c([nH]c3ccccc32)c(-c2ccccc2)n1	289.27 (≈ 125 µg/mL)	289.27 (≈ 125 µg/mL)	144.64 (≈ 62.5 µg/mL)	289.27 (≈ 125 µg/mL)	144.64 (≈ 62.5 µg/mL)	289.27 µM	144.64 (≈ 62.5 µg/mL)	289.27 (≈ 125 µg/mL)	144.64 (≈ 62.5 µg/mL)
O=C(NN1C(=O)c2ccccc2C1=O)c1cc2c([nH]c3ccccc32)c(-c2ccc(F)cc2)n1	277.71 (≈ 125 µg/mL)	277.71 (≈ 125 µg/mL)	138.85 (≈ 62.5 µg/mL)	138.85 (≈ 62.5 µg/mL)	138.85 (≈ 62.5 µg/mL)	138.85 µM	138.85 (≈ 62.5 µg/mL)	277.71 (≈ 125 µg/mL)	138.85 (≈ 62.5 µg/mL)
NNC(=O)c1ccncc1 [ISONIAZID]	4 (≈ 0.549 µg/mL)	4 (≈ 0.549 µg/mL)	4 (≈ 0.549 µg/mL)	8 (≈ 1.1 µg/mL)	4 (≈ 0.549 µg/mL)	8 µM	4 (≈ 0.549 µg/mL)	2 (≈ 0.274 µg/mL)	2 (≈ 0.274 µg/mL)
